Assay results reported in ChEMBL document CHEMBL1130288, “(3R)-N-(1-(tert-butylcarbonylmethyl)-2,3-dihydro-2-oxo-5-(2-pyridyl)-1H-1,4-benzodiazepin-3-yl)-N'-(3-(methylamino)phenyl)urea (YF476): a potent and orally active gastrin/CCK-B antagonist” (J Med Chem, 1997).

Legend:
Canis familiaris [1] = assay: Concentration required to inhibit pentagastrin-induced gastric acid secretion in heidenhain pouch dogs upon intravenous administration; assay type: functional; details: Canis lupus familiaris, Stomach
Outline: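 Male beagle dogs with Heidenhain pouch, fasted 18 h with water allowed. Pentagastrin infused at 8 µmol/kg/h through femoral vein. Compound dissolved in DMF and given iv 3 h after infusion start. Juice collected every 15 min, volume measured, acidity titrated with 0.05 N NaOH to pH 7.0.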

Canis familiaris [2] = assay: Concentration required to inhibit pentagastrin-induced gastric acid secretion in heidenhain pouch dogs upon peroral administration; assay type: functional; details: Canis lupus familiaris, Stomach, po
Outline: (§1)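 Male beagle dogs with Heidenhain pouch, food withheld 18 h (water free). Pentagastrin 8 µmol/kg/h infused via femoral vein from 3 h before until 6 h after oral dosing. Gastric juice collected every 15 min; acidity by automatic titration with 0.05 N NaOH to pH 7.0. Inhibition relative to values just before dosing.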

Canis familiaris [3] = assay: Compound at an peroral dose of 3 uM/Kg was tested for the inhibition of pentagastrin-induced gastric acid secretion in heidenhain pouch dogs; assay type: functional, Canis lupus familiaris, Stomach; outline: as §1
[4] = target: Cholecystokinin receptor (Rattus norvegicus) (UniProt P30551+P30553); assay: Ratio of inhibitory concentration; CCK-A receptor to CCK-B receptor; assay type: protein assay
Canis familiaris [5] = assay: Compound at an peroral dose of 1 umol/kg was tested for the inhibition of pentagastrin-induced gastric acid secretion in heidenhain pouch dogs; assay type: functional; details: Canis lupus familiaris, Stomach, po; outline: as §1
Rattus norvegicus [6] = assay: Inhibition of pentagastrin-induced gastric acid secretion in anathesized rats upon intravenous administration; assay type: functional; details: Stomach
Outline: (§2)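 Anesthetized rats, pylorus-ligated with duodenal cannula. Stomach perfused with saline (pH 7.0) at 3 mL/min. Acid output by continuous pH-stat titration with 25 mM NaOH to pH 7.0, per 10 min. Pentagastrin infused iv via femoral vein. Compound in polyethylene glycol 300 given iv 1 h after pentagastrin start. ED50 is the dose reducing acid to 50% of maximum.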

[7] = target: T1, Cholecystokinin receptor type A (Rattus norvegicus, UniProt P30551); assay: Inhibitory concentration against radioligand [3 H]L-364,718 binding to gastrin/Cholecystokinin type A receptor from rat pancreas
T1 sequence (P30551 whole entry): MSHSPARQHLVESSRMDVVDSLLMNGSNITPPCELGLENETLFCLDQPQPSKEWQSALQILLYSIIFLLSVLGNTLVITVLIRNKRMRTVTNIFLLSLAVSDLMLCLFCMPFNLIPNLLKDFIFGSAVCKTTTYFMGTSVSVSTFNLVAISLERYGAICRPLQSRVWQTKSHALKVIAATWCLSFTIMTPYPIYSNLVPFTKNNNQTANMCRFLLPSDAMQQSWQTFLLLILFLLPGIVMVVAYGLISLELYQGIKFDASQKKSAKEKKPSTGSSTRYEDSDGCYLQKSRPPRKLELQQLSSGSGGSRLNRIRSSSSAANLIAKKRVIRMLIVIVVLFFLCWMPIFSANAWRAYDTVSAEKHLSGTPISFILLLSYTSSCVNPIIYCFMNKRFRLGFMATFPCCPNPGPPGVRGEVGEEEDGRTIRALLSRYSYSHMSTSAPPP
Outline: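 Rat pancreas membranes in 50 mM Tris-HCl pH 7.7 containing BSA, MgCl2, bacitracin and DTT. Incubated 30 min at 37 °C with [3H]L-364,718 and compound (in DMSO). Filtration, scintillation counting. Nonspecific binding with […] L-364,718. IC50 is the concentration inhibiting specific binding by 50%.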

Rattus norvegicus [8] = assay: Inhibition of pentagastrin-induced gastric acid secretion in anathesized rats at 0.03 uM/Kg upon intravenous administration; assay type: functional, Stomach; outline: as §2
[9] = target: T2, Gastrin/cholecystokinin type B receptor (Rattus norvegicus, UniProt P30553); assay: Inhibitory concentration against radioligand [125I]CCK-8 binding to gastrin/Cholecystokinin type B receptor from rat brain
T2 sequence (P30553 whole entry): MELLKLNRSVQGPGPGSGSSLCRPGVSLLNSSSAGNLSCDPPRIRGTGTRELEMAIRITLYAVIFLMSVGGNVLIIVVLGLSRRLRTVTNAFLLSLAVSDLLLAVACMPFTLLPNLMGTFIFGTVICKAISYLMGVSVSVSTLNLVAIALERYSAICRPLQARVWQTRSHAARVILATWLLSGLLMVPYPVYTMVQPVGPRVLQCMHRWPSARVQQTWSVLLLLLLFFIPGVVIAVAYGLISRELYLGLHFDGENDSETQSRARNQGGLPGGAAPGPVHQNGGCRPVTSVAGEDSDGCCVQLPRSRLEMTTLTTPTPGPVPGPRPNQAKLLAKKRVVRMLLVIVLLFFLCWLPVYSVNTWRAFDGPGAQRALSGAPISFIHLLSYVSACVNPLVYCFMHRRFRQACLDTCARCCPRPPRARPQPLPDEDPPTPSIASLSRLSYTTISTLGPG
Outline: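 SD rat whole-brain membranes prepared by sucrose homogenisation, differential centrifugation and Triton X-100 wash. Incubated 120 min at 25 °C with [125I]BH-CCK-8 and compound (in DMSO) in 10 mM HEPES pH 6.5 with NaCl, MgCl2, EDTA, bacitracin. Filtration, γ-counting. Nonspecific binding with […] CCK-8. IC50 is the concentration giving 50% inhibition of specific binding.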

Rattus norvegicus [10] = assay: Inhibition of pentagastrin-induced gastric acid secretion in anathesized rats at 0.1 uM/Kg upon intravenous administration; assay type: functional, Stomach; outline: as §2
Canis familiaris [11] = assay: Compound at an peroral dose of 0.3 uM/Kg was tested for the inhibition of pentagastrin-induced gastric acid secretion in heidenhain pouch dogs; assay type: functional, Canis lupus familiaris, Stomach; outline: as §1
Canis familiaris [12] = assay: Compound at an peroral dose of 0.1 uM/Kg was tested for the inhibition of pentagastrin-induced gastric acid secretion in heidenhain pouch dogs; assay type: functional, Canis lupus familiaris, Stomach; outline: as §1
Rattus norvegicus [13] = assay: Inhibition of pentagastrin-induced gastric acid secretion in Dawley rats following intravenous administration; assay type: functional; details: Stomach; outline: as §2
Canis familiaris [14] = assay: Compound at an peroral dose of 0.03 uM/Kg was tested for the inhibition of pentagastrin-induced gastric acid secretion in heidenhain pouch dogs; assay type: functional, Canis lupus familiaris, Stomach; outline: as §1

| Compound | Ratio [4] | IC50 [7] | IC50 [9] | Inhibition (Rattus norvegicus [10]) | other results |
| --- | --- | --- | --- | --- | --- |
| Cc1cccc(NC(=O)N[C@@H]2N=C(c3ccccc3)c3ccccc3N(CC(=O)c3ccccc3C)C2=O)c1 | 1330 | – | – | – | ED50 (Canis familiaris [1]): 0.026 µmol/kg; ED50 (Canis familiaris [2]): 1.9 µmol/kg; Inhibition (Canis familiaris [3]): 72%; inhibition in vivo at 1 µmol/kg (Canis familiaris [5]): 26%; ED50 (Rattus norvegicus [6]): 0.0083 µmol/kg |
| Cc1cccc(NC(=O)N[C@@H]2N=C(c3ccccc3)c3ccccc3N(CC(=O)C(C)(C)C)C2=O)c1 | 213 | 111 nM | 0.52 nM | – | Inhibition (Canis familiaris [3]): 53%; Inhibition (Rattus norvegicus [8]): 77% |
| CNc1cccc(NC(=O)N[C@@H]2N=C(c3ccccc3)c3ccccc3N(CC(=O)C(C)(C)C)C2=O)c1 | 1090 | – | – | 80% | – |
| Cc1cccc(NC(=O)N[C@@H]2N=C(c3ccccn3)c3ccccc3N(CC(=O)C(C)(C)C)C2=O)c1 | 1070 | 470 nM | – | 78% | Inhibition (Canis familiaris [11]): 7%; Inhibition (Canis familiaris [3]): 97% |
| CC(C)(C)C(=O)CN1C(=O)[C@H](NC(=O)Nc2cccc(N3CCCC3)c2)N=C(c2ccccn2)c2ccccc21 | 2300 | 253 nM | 0.11 nM | 75% | – |
| CC(C)(C)C(=O)CN1C(=O)[C@H](NC(=O)Nc2cccc(N)c2)N=C(c2ccccn2)c2ccccc21 | 4230 | 1820 nM | 0.43 nM | 62% | – |
| CC(C)(C)C(=O)CN1C(=O)C(NC(=O)Nc2cccc(C(=O)O)c2)N=C(c2ccccc2)c2ccccc21 (configuration not stated) | 626 | 2060 nM | 3.29 nM | 56% | – |
| CC(C)(C)C(=O)CN1C(=O)C(NC(=O)Nc2cccc([N+](=O)[O-])c2)N=C(c2ccccc2)c2ccccc21 (configuration not stated) | 3680 | 589 nM | 0.16 nM | 76% | – |
| CC(C)(C)C(=O)CN1C(=O)[C@H](NC(=O)Nc2cccc(N)c2)N=C(c2ccccc2)c2ccccc21 | 1910 | – | – | 75% | – |
| CCN(CC)c1cccc(NC(=O)N[C@@H]2N=C(c3ccccn3)c3ccccc3N(CC(=O)C(C)(C)C)C2=O)c1 | 2740 | 301 nM | 0.11 nM | 74% | – |
| CCN(CC)c1cccc(NC(=O)N[C@@H]2N=C(c3ccccc3)c3ccccc3N(CC(=O)C(C)(C)C)C2=O)c1 | 3990 | 558 nM | 0.14 nM | 82% | – |
| CN(C)c1cccc(NC(=O)N[C@@H]2N=C(c3ccccn3)c3ccccc3N(CC(=O)C(C)(C)C)C2=O)c1 | 565 | – | – | – | ED50 (Canis familiaris [1]): 0.014 µmol/kg; Inhibition (Canis familiaris [12]): 98%; ED50 (Rattus norvegicus [13]): 0.011 µmol/kg; Inhibition (Rattus norvegicus [8]): 65%; Inhibition (Canis familiaris [14]): 77% |
| CC(C)(C)C(=O)CN1C(=O)[C@H](NC(=O)Nc2cccc(N3CCCCC3)c2)N=C(c2ccccn2)c2ccccc21 | 1120 | 944 nM | 0.84 nM | 55% | – |
| CNc1cccc(NC(=O)N[C@@H]2N=C(c3ccccn3)c3ccccc3N(CC(=O)C(C)(C)C)C2=O)c1 [NETAZEPIDE] | 5020 | – | – | 87% | ED50 (Canis familiaris [1]): 0.018 µmol/kg; ED50 (Canis familiaris [2]): 0.021 µmol/kg; Inhibition (Canis familiaris [12]): 100%; ED50 (Rattus norvegicus [13]): 0.008 µmol/kg; Inhibition (Canis familiaris [14]): 65% |
| CC(C)(C)C(=O)CN1C(=O)[C@H](NC(=O)Nc2cccc(N3CCCC3)c2)N=C(c2ccccc2)c2ccccc21 | 923 | 157 nM | 0.17 nM | 79% | – |
| CN(C)c1cccc(NC(=O)N[C@@H]2N=C(c3ccccc3)c3ccccc3N(CC(=O)C(C)(C)C)C2=O)c1 | 423 | 89 nM | 0.21 nM | 65% | ED50 (Rattus norvegicus [13]): 0.012 µmol/kg; Inhibition (Canis familiaris [3]): 99% |
| CC(C)(C)C(=O)CN1C(=O)C(NC(=O)Nc2cccc(C#N)c2)N=C(c2ccccc2)c2ccccc21 (configuration not stated) | 542 | 700 nM | 1.29 nM | 65% | – |
| CC(C)(C)C(=O)CN1C(=O)C(NC(=O)Nc2cccc(NC=O)c2)N=C(c2ccccc2)c2ccccc21 (configuration not stated) | 951 | 561 nM | 0.59 nM | 74% | – |
| CN(C)c1cccc(NC(=O)N[C@H]2N=C(c3ccccn3)c3ccccc3N(CC(=O)C(C)(C)C)C2=O)c1 | 454 | 572 nM | 1.26 nM | – | – |
